Experiments:
Type in all cases: functional
[1] = Growth inhibition of human HCC2998 cells assessed as cell growth at 10 '-5 M after 48 hrs by sulforhodamine B assay; conditions: HCC 2998, 48 h, read-out: Activity
[2] = Growth inhibition of human […] cells assessed as cell growth at 10 uM after 48 hrs by sulforhodamine B assay; conditions: read-out: Activity
In short: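 NCI-60 primary screen at a single dose of 10^-5 M. Output is mean growth percent of treated cells relative to untreated controls, where values between 0 and 100 indicate growth inhibition and values below 0 indicate cytotoxicity. Cells were plated 24 h before drug, incubated 48 h at 37 °C, 5% CO2, and stained with SRB after TCA fixation. Suspension cells were fixed with 80% TCA (16% final).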

RPMI-8226 = test: Growth inhibition of human RPMI8226 cells assessed as cell growth at 10 '-5 M after 48 hrs by sulforhodamine B assay; conditions: RPMI-8226, 48 h, read-out: Activity
IGROV-1 = test: Growth inhibition of human IGROV1 cells assessed as cell growth at 10 '-8 M after 48 hrs by sulforhodamine B assay; conditions: IGROV-1, 48 h, read-out: Activity
ACHN = test: Growth inhibition of human ACHN cells assessed as cell growth at 10 '-8 M after 48 hrs by sulforhodamine B assay; conditions: read-out: Activity
In short: (§1)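 Percent growth at each of the five concentrations of the 48 h continuous-exposure NCI SRB screen. Drug stocks were in DMSO at 400× the top final concentration and diluted in medium with gentamicin. Growth was calculated as [(Ti-Tz)/(C-Tz)]×100 when Ti ≥ Tz, or [(Ti-Tz)/Tz]×100 when Ti < Tz. Tz plates were fixed at drug addition; untreated wells served as control. Absorbance was read at 515 nm.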

U-251 = test: Growth inhibition of human U251 cells after 48 hrs by sulforhodamine B assay; conditions: U-251, 48 h
NCI-H460 [3] = test: Growth inhibition of human NCI-H460 cells assessed as cell growth at 10 '-6 M after 48 hrs by sulforhodamine B assay; conditions: NCI-H460, 48 h, read-out: Activity
[4] = Growth inhibition of human HCC2998 cells after 48 hrs by sulforhodamine B assay; conditions: HCC 2998, 48 h
In short: (§2)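 NCI 60-cell-line five-dose screen. Cells were plated at 5,000–40,000/well by doubling time and grown 24 h at 37 °C, 5% CO2. Time-zero plates were TCA-fixed. Drug from DMSO stock was tested at 0.01, 0.1, 1, 10 and 100 µM final for 48 h continuous exposure. Read-out was SRB at 515 nm. GI50 is the concentration giving 50% reduction in net protein increase versus untreated control.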

OVCAR-4 = test: Growth inhibition of human OVCAR4 cells assessed as cell growth at 10 '-4 M after 48 hrs by sulforhodamine B assay; conditions: OVCAR-4, 48 h, read-out: Activity
HCT-116 [5] = test: Growth inhibition of human HCT116 cells assessed as cell growth at 10 '-4 M after 48 hrs by sulforhodamine B assay; conditions: HCT-116, 48 h, read-out: Activity
NCI-H522 = test: Growth inhibition of human NCI-H522 cells assessed as cell growth at 10 '-4 M after 48 hrs by sulforhodamine B assay; conditions: NCI-H522, 48 h, read-out: Activity
HCT-116 [6] = test: Growth inhibition of human HCT116 cells after 48 hrs by sulforhodamine B assay; conditions: HCT-116, 48 h; in short: as §2
SF-268 = test: Growth inhibition of human SF268 cells assessed as growth inhibition at 10 uM after 48 hrs by sulforhodamine B assay; conditions: SF-268, 48 h, read-out: GI
M14 = test: Growth inhibition of human M14 cells assessed as cell growth at 10 '-5 M after 48 hrs by sulforhodamine B assay; conditions: M14, 48 h, read-out: Activity
SN12C = test: Growth inhibition of human SN12C cells assessed as cell growth at 10 '-8 M after 48 hrs by sulforhodamine B assay; conditions: read-out: Activity
MCF7 = test: Growth inhibition of human MCF7 cells assessed as cell growth at 10 '-6 M after 48 hrs by sulforhodamine B assay; conditions: MCF7, 48 h, read-out: Activity
NCI-H460 [7] = test: Growth inhibition of human NCI-H460 cells assessed as cell growth at 10 '-7 M after 48 hrs by sulforhodamine B assay; conditions: NCI-H460, 48 h, read-out: Activity
HOP-62 = test: Growth inhibition of human HOP62 cells assessed as cell growth at 10 '-7 M after 48 hrs by sulforhodamine B assay; conditions: HOP-62, 48 h, read-out: Activity
[8] = Growth inhibition of human Hs 578T cells assessed as cell growth at 10 '-4 M after 48 hrs by sulforhodamine B assay; conditions: read-out: Activity
SW-620 = test: Growth inhibition of human SW620 cells assessed as cell growth at 10 '-5 M after 48 hrs by sulforhodamine B assay; conditions: SW-620, 48 h, read-out: Activity
HOP-92 = test: Growth inhibition of human HOP92 cells assessed as cell growth at 10 '-8 M after 48 hrs by sulforhodamine B assay; conditions: HOP-92, 48 h, read-out: Activity
SR = test: Growth inhibition of human SR cells assessed as cell growth at 10 '-6 M after 48 hrs by sulforhodamine B assay; conditions: read-out: Activity
786-0 = test: Growth inhibition of human 786-0 cells assessed as cell growth at 10 '-8 M after 48 hrs by sulforhodamine B assay; conditions: 786-0, 48 h, read-out: Activity; in short: as §1
LOX IMVI = test: Growth inhibition of human LOXIMVI cells assessed as growth inhibition at 10 uM after 48 hrs by sulforhodamine B assay; conditions: read-out: GI
OVCAR-5 = test: Growth inhibition of human OVCAR5 cells assessed as cell growth at 10 '-7 M after 48 hrs by sulforhodamine B assay; conditions: OVCAR-5, 48 h, read-out: Activity
COLO 205 [9] = test: Growth inhibition of human COLO205 cells assessed as cell growth at 10 '-4 M after 48 hrs by sulforhodamine B assay; conditions: COLO 205, 48 h, read-out: Activity
In short: (§3)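 In the same five-dose SRB screen (48 h, 37 °C, 5% CO2), percentage growth was computed at each concentration from time-zero (Tz), control (C) and treated (Ti) absorbances. The formula was [(Ti−Tz)/(C−Tz)]×100 when Ti ≥ Tz, or [(Ti−Tz)/Tz]×100 when Ti < Tz.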

COLO 205 [10] = test: Growth inhibition of human COLO205 cells assessed as cell growth at 10 '-5 M after 48 hrs by sulforhodamine B assay; conditions: COLO 205, 48 h, read-out: Activity; in short: as §3
Malme-3M = test: Growth inhibition of human MALME-3M cells assessed as cell growth at 10 '-5 M after 48 hrs by sulforhodamine B assay; conditions: read-out: Activity
COLO 205 [11] = test: Growth inhibition of human COLO205 cells after 48 hrs by sulforhodamine B assay; conditions: COLO 205, 48 h; in short: as §2
[12] = read-out: LD50 (the source's name)

Work on `Cc1cc(=O)oc2cc(OCCn3c(C)nn(-c4ccc(Cl)cc4)c3=O)ccc12` yielded a growth at 10 µM [1] of 29%, a growth at 10 µM [2] of 32.9% and a growth at 10 µM (RPMI-8226) of 50%. For the same compound, the growth at 0.01 µM (IGROV-1) was 108%, the growth at 0.01 µM (ACHN) was 111% and the GI50 (U-251) was 4.18 µM. The TGI (U-251) was 7.23 µM, the CC50 (U-251; [12]) was > 1 µM and the growth at 1 µM (NCI-H460 [3]) was 83%. For the same compound, the GI50 [4] was 3.59 µM, the TGI [4] was > 1 µM and the CC50 [4, 12] was > 1 µM. The growth at 100 µM (OVCAR-4) was 40%, the growth at 100 µM (HCT-116 [5]) was 23% and the growth at 100 µM (NCI-H522) was -22%. For the same compound, the GI50 (HCT-116 [6]) was 3.57 µM, the TGI (HCT-116 [6]) was > 1 µM and the CC50 (HCT-116 [6]; [12]) was > 1 µM. The inhibition of growth at 10 µM (SF-268) was 49.7%, the growth at 10 µM (M14) was 22% and the growth at 0.01 µM (SN12C) was 94%. It also gave a growth at 1 µM (MCF7) of 77%, a growth at 0.1 µM (NCI-H460 [7]) of 99% and a growth at 0.1 µM (HOP-62) of 103%. It also gave a growth at 100 µM [8] of 7%, a growth at 10 µM (SW-620) of 16% and a growth at 0.01 µM (HOP-92) of 87%. The growth at 1 µM (SR) was 29%, the growth at 0.01 µM (786-0) was 103% and the inhibition of growth at 10 µM (LOX IMVI) was 52%. For the same compound, the growth at 0.1 µM (OVCAR-5) was 102%, the growth at 100 µM (COLO 205 [9]) was -38% and the growth at 10 µM (COLO 205 [10]) was -14%. The growth at 10 µM (Malme-3M) was 28%, the GI50 (COLO 205 [11]) was 2.39 µM and the TGI (COLO 205 [11]) was 7.34 µM. For the same compound, the CC50 (COLO 205 [11]; [12]) was > 1 µM.

From ChEMBL document CHEMBL2346664, “Synthesis, characterization and in vitro anticancer evaluation of novel 1,2,4-triazolin-3-one derivatives” (2013)
